Measured values reported in ChEMBL document CHEMBL1140171, “Synthesis and utilization of chiral alpha-methylated alpha-amino acids with a carboxyalkyl side chain in the design of novel Grb2-SH2 peptide inhibitors free of phosphotyrosine” (J Med Chem, 2008).
Starred links: 1 amine or outer side, 2 acyl side, 3 side chain; linkers in the order of their positions; H or OH if unused. Positions of bridges follow the written chain, without caps; N, C: chain ends. Non-standard residues stand in square brackets, D forms with d. Residues, ends and D or L forms follow the SMILES beside them. *: point of attachment. Cys(CH2CO)(S-oxide,Ss) = O=C([C@H](C[S@+]([O-])CC(=O)[*:3])N[*:1])[*:2]; X1 = O=C(O)CCc1cc(C[C@H](N[*:1])C(=O)[*:2])ccc1O; Tyr(3-NH2) = Nc1cc(C[C@H](N)C(=O)O)ccc1O; X2 = C[C@](CCCC(=O)O)(N[*:1])C(=O)[*:2]; Gla = N[C@@H](CC(C(=O)O)C(=O)O)C(=O)O; Fmoc = O=C(OCC1c2ccccc2-c2ccccc21)*; αMehGlu = C[C@](N)(CCCC(=O)O)C(=O)O; αMeE = C[C@](N)(CCC(=O)O)C(=O)O; Aad = N[C@@H](CCCC(=O)O)C(=O)O; αMeD = C[C@](N)(CC(=O)O)C(=O)O; Ac6c = NC1(C(=O)O)CCCCC1; Ava = NCCCCC(=O)O

Assays:
[1] = biological target: Growth factor receptor-bound protein 2 (Homo sapiens, UniProt P62993); assay: Binding affinity to recombinant Grb2 SH2 domain by surface plasmon resonance analysis
Outline: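 Competition SPR: inhibitor mixed with recombinant Grb2 SH2 protein, with equilibrium binding measured to immobilized biotinyl-DDPS-pY-VNVQ (SHC pTyr317 phosphopeptide) on a streptavidin SA chip. Run in pH 7.4 PBS with 0.01% P-20 surfactant. IC50 is the concentration giving half-maximal competition, as the mean of at least two independent experiments with standard deviation.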

MDA-MB-453 = assay: Antiproliferative activity against human MDA-MB-453 cells expressing erbB-2 after 4 days by WST-8 assay; format: functional, cell-based; conditions: MDA-MB-453, 96 h
Outline: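 MDA-MB-453 cells (erbB-2 overexpressing) seeded at (3-4) × 10^3 cells/well with a range of inhibitor concentrations, incubated 4 days. WST-8 added to 10% final, 2-3 h at 37 °C, absorbance read at 450 nm. IC50 is the concentration giving 50% growth inhibition, taken against untreated DMSO-control absorbance.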

Row | IC50 [1] [µM] | IC50 (MDA-MB-453) [µM] | SMILES
1 | 30.5 |  | CC(C)C[C@@H]1NC(=O)[C@H](CCCC(=O)O)NC(=O)C[S@@+]([O-])C[C@@H](C(N)=O)NC(=O)CCCCNC(=O)[C@H](CC(N)=O)NC(=O)[C@](C)(CC(=O)O)NC(=O)[C@H](Cc2ccc(O)cc2)NC1=O ([Aad]LY[αMeD]N[Ava][Cys(CH2CO)(S-oxide,Ss)]-NH2; lactam N-7)
2 | 30.5 |  | CC(C)C[C@@H]1NC(=O)[C@H](CCCC(=O)O)NC(=O)C[S@@+]([O-])C[C@@H](C(N)=O)NC(=O)CCCCNC(=O)[C@H](CC(N)=O)NC(=O)[C@@](C)(CCC(=O)O)NC(=O)[C@H](Cc2ccc(O)cc2)NC1=O
3 | 9.5 |  | CC(C)C[C@@H]1NC(=O)[C@H](CC(C(=O)O)C(=O)O)NC(=O)CSC[C@@H](C(N)=O)NC(=O)CCCCNC(=O)[C@H](CC(N)=O)NC(=O)[C@](C)(CCCC(=O)O)NC(=O)[C@H](Cc2ccc(O)c(N)c2)NC1=O ({CH2CO}-[Gla]L[Tyr(3-NH2)][αMehGlu]N[Ava]C-NH2; thioether N-7)
4 | 1.15 | 12 | CC(C)C[C@@H]1NC(=O)[C@H](CC(C(=O)O)C(=O)O)NC(=O)C[S@@+]([O-])C[C@@H](C(N)=O)NC(=O)CCCCNC(=O)[C@H](CC(N)=O)NC(=O)[C@](C)(CCCC(=O)O)NC(=O)[C@H](Cc2ccc(O)c(N)c2)NC1=O ([Gla]L[Tyr(3-NH2)][αMehGlu]N[Ava][Cys(CH2CO)(S-oxide,Ss)]-NH2; lactam N-7)
5 | 8.1 |  | CC(C)C[C@@H]1NC(=O)[C@H](CCCC(=O)O)NC(=O)C[S@@+]([O-])C[C@@H](C(N)=O)NC(=O)CCCCNC(=O)[C@H](CC(N)=O)NC(=O)[C@](C)(CCC(=O)O)NC(=O)[C@H](Cc2ccc(O)c(N)c2)NC1=O ([Aad]L[Tyr(3-NH2)][αMeE]N[Ava][Cys(CH2CO)(S-oxide,Ss)]-NH2; lactam N-7)
6 | 70 |  | CC(C)C[C@@H]1NC(=O)[C@H](CCCC(=O)O)NC(=O)CSC[C@@H](C(N)=O)NC(=O)CCCCNC(=O)[C@H](CC(N)=O)NC(=O)[C@](C)(CCC(=O)O)NC(=O)[C@H](Cc2ccc(O)cc2)NC1=O
7 | 18 |  | CC(C)C[C@@H]1NC(=O)[C@H](CCCC(=O)O)NC(=O)C[S@@+]([O-])C[C@@H](C(N)=O)NC(=O)CCCCNC(=O)[C@H](CC(N)=O)NC(=O)[C@](C)(CCC(=O)O)NC(=O)[C@H](Cc2ccc(O)cc2)NC1=O
8 | 17 |  | CC(C)C[C@@H]1NC(=O)[C@H](CCCC(=O)O)NC(=O)CSC[C@@H](C(N)=O)NC(=O)CCCCNC(=O)[C@H](CC(N)=O)NC(=O)[C@](C)(CCC(=O)O)NC(=O)[C@H](Cc2ccc(O)c(N)c2)NC1=O ({CH2CO}-[Aad]L[Tyr(3-NH2)][αMeE]N[Ava]C-NH2; thioether N-7)
9 | 17 |  | CC(C)C[C@@H]1NC(=O)[C@H](CCCC(=O)O)NC(=O)C[S@@+]([O-])C[C@@H](C(N)=O)NC(=O)CCCCNC(=O)[C@H](CC(N)=O)NC(=O)[C@](C)(CCCC(=O)O)NC(=O)[C@H](Cc2ccc(O)cc2)NC1=O ([Aad]LY[αMehGlu]N[Ava][Cys(CH2CO)(S-oxide,Ss)]-NH2; lactam N-7)

The remaining lines, values behind:

Row | SMILES | IC50 [1] [µM] | IC50 (MDA-MB-453) [µM]
10 | C[C@@](CCC(=O)O)(NC(=O)[C@H](Cc1ccc(O)c(CCC(=O)O)c1)NC(=O)OCC1c2ccccc2-c2ccccc21)C(=O)N[C@@H](CC(N)=O)C(N)=O | 168 | 
11 | CC(C)C[C@H](NC(=O)[C@H](CC(C(=O)O)C(=O)O)NC(=O)OCC1c2ccccc2-c2ccccc21)C(=O)N[C@@H](Cc1ccc(O)c(N)c1)C(=O)NC1(C(=O)N[C@@H](CC(N)=O)C(N)=O)CCCCC1 (Fmoc-[Gla]L[Tyr(3-NH2)][Ac6c]N-NH2) | 2.5 | 52
12 | CC(C)C[C@H](NC(=O)[C@H](CCCC(=O)O)NC(=O)OCC1c2ccccc2-c2ccccc21)C(=O)N[C@@H](Cc1ccc(O)c(CCC(=O)O)c1)C(=O)N[C@@](C)(CCC(=O)O)C(=O)N[C@@H](CC(N)=O)C(N)=O (Fmoc-[Aad]L[X1][αMeE]N-NH2) | 5.6 | 14
13 | CC(C)C[C@@H]1NC(=O)[C@H](CCCC(=O)O)NC(=O)CSC[C@@H](C(N)=O)NC(=O)CCCCNC(=O)[C@H](CC(N)=O)NC(=O)[C@](C)(CC(=O)O)NC(=O)[C@H](Cc2ccc(O)cc2)NC1=O ({CH2CO}-[Aad]LY[αMeD]N[Ava]C-NH2; thioether N-7) | 108 | 
14 | CC(C)C[C@H](NC(=O)[C@@H](N)CC(C(=O)O)C(=O)O)C(=O)N[C@@H](Cc1ccc(O)c(N)c1)C(=O)N[C@@](C)(CCC(=O)O)C(=O)N[C@@H](CC(N)=O)C(N)=O (H-[Gla]L[Tyr(3-NH2)][αMeE]N-NH2) | 19 | 
15 | CC(C)C[C@H](NC(=O)[C@H](CCCC(=O)O)NC(=O)OCC1c2ccccc2-c2ccccc21)C(=O)N[C@@H](Cc1ccc(O)c(N)c1)C(=O)NC1(C(=O)N[C@@H](CC(N)=O)C(N)=O)CCCCC1 (Fmoc-[Aad]L[Tyr(3-NH2)][Ac6c]N-NH2) | 5.8 | 
16 | CC(C)C[C@H](NC(=O)[C@@](C)(CCCC(=O)O)NC(=O)OCC1c2ccccc2-c2ccccc21)C(=O)N[C@@H](Cc1ccc(O)c(N)c1)C(=O)NC1(C(=O)N[C@@H](CC(N)=O)C(N)=O)CCCCC1 (Fmoc-[X2]L[Tyr(3-NH2)][Ac6c]N-NH2) | 700 | 
17 | CC(C)C[C@H](NC(=O)[C@](C)(CCCC(=O)O)NC(=O)OCC1c2ccccc2-c2ccccc21)C(=O)N[C@@H](Cc1ccc(O)cc1)C(=O)NC1(C(=O)N[C@@H](CC(N)=O)C(N)=O)CCCCC1 (Fmoc-[αMehGlu]LY[Ac6c]N-NH2) | 118 | 
18 | C[C@@](CCC(=O)O)(NC(=O)[C@@H](N)Cc1ccc(O)c(CCO)c1)C(=O)N[C@@H](CC(N)=O)C(N)=O | 290 | 
19 | CC(C)C[C@@H]1NC(=O)[C@H](CCCC(=O)O)NC(=O)C[S@@+]([O-])C[C@@H](C(N)=O)NC(=O)CCCCNC(=O)[C@H](CC(N)=O)NC(=O)C2(CCCCC2)NC(=O)[C@H](Cc2ccc(O)cc2)NC1=O ([Aad]LY[Ac6c]N[Ava][Cys(CH2CO)(S-oxide,Ss)]-NH2; lactam N-7) | 77 | 
20 | CC(C)C[C@H](NC(=O)[C@](C)(CCCC(=O)O)NC(=O)OCC1c2ccccc2-c2ccccc21)C(=O)N[C@@H](Cc1ccc(O)c(N)c1)C(=O)NC1(C(=O)N[C@@H](CC(N)=O)C(N)=O)CCCCC1 (Fmoc-[αMehGlu]L[Tyr(3-NH2)][Ac6c]N-NH2) | 3.9 | 29
21 | CC(C)C[C@@H]1NC(=O)[C@H](CCCC(=O)O)NC(=O)CSC[C@@H](C(N)=O)NC(=O)CCCCNC(=O)[C@H](CC(N)=O)NC(=O)[C@@](C)(CCC(=O)O)NC(=O)[C@H](Cc2ccc(O)cc2)NC1=O | 60.5 | 
22 | CC(C)C[C@H](NC(=O)[C@@](C)(CCCC(=O)O)NC(=O)OCC1c2ccccc2-c2ccccc21)C(=O)N[C@@H](Cc1ccc(O)cc1)C(=O)NC1(C(=O)N[C@@H](CC(N)=O)C(N)=O)CCCCC1 (Fmoc-[X2]LY[Ac6c]N-NH2) | > 1000 | 
23 | CC(C)C[C@H](NC(=O)[C@H](CC(C(=O)O)C(=O)O)NC(=O)OCC1c2ccccc2-c2ccccc21)C(=O)N[C@@H](Cc1ccc(O)c(N)c1)C(=O)N[C@@](C)(CCC(=O)O)C(=O)N[C@@H](CC(N)=O)C(N)=O (Fmoc-[Gla]L[Tyr(3-NH2)][αMeE]N-NH2) | 4.4 | 55
24 | CC(C)C[C@@H]1NC(=O)[C@H](CCCC(=O)O)NC(=O)CSC[C@@H](C(N)=O)NC(=O)CCCCNC(=O)[C@H](CC(N)=O)NC(=O)[C@](C)(CCCC(=O)O)NC(=O)[C@H](Cc2ccc(O)cc2)NC1=O ({CH2CO}-[Aad]LY[αMehGlu]N[Ava]C-NH2; thioether N-7) | 60.7 | 
